The record followed here is ChEMBL document CHEMBL4052637, “Discovery and Characterization of R/S-N-3-Cyanophenyl-N'-(6-tert-butoxycarbonylamino-3,4-dihydro-2,2-dimethyl-2H-1-benzopyran-4-yl)urea, a New Histone Deacetylase Class III Inhibitor Exerting Antiproliferative Activity against Cancer Cell Lines” (J Med Chem, 2017).

Calls of active or inactive are those of the source. No cut-off for these calls is given here.

Experiment [1] is described as follows: Induction of apoptosis in human U373 cells at 10 uM after 72 hrs by TUNEL method relative to control. It is filed as functional, U-373MG ATCC.
The subject of experiment [2] is U-373MG ATCC. Briefly: Cell cycle arrest in human U373 cells assessed as accumulation at G1 phase at IC50 after 24 to 48 hrs by propidium iodide staining-based flow cytometry. Format: functional. Summed up:
(§1)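 Cells were exposed to compound at the IC50 for each line from the 72 h MTT assay, or to a reference HDAC inhibitor at 2 μM. Cell cycle distribution was analyzed after 24 and 48 h. Results are mean ± SD of three independent experiments, with p values against control cells.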
(In general: A flow cytometer gives signals particle by particle.)

Another experiment concerns IGROV-1. Put plainly: Growth inhibition of human IGROV1 cells after 48 hrs by SRB assay. Format: functional. As to conditions: IGROV-1, 48 h. A general note: Sulforhodamine B stains cellular protein and so reports cell mass.
Experiment [3] has as its target T1, NAD-dependent protein deacetylase sirtuin-2 (Homo sapiens) (UniProt Q8IXJ6).
T1 sequence (whole entry): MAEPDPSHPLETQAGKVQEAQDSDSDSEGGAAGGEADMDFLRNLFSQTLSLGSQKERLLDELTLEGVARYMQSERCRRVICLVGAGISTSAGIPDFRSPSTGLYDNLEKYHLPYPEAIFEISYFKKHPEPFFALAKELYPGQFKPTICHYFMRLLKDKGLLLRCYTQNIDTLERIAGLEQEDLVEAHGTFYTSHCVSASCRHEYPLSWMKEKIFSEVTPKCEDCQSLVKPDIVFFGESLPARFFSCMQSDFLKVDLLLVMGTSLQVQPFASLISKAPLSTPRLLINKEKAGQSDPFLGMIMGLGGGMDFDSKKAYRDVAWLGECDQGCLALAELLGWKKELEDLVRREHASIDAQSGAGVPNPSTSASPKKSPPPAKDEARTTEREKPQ
Briefly: Inhibition of SIRT2 in human U373 cells assessed as increase of alpha-tubulin acetylation at 1 uM after 8 hrs by Western blotting method relative to control. It is filed as cell-based. In general terms: A western blot detects proteins with antibodies after separation by electrophoresis.

Experiment [4] deals with U-373MG ATCC. Briefly: Antitumor activity against CM-Dil fluorescent dye labeled human U373 cells xenografted in zebrafish embryo at 5 to 10 uM preincubated with tumor for 30 to 36 hrs followed by tumor implantation in zebra fish yolk sac measured after 72 hrs by fluorescence microscopy. It is filed as functional, cell-based. Summed up:
(§2)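 Cells were pretreated in vitro at 5 or 10 μM for 30 or 36 h and labeled with CM-DiI 2 h before injection. Then 100–200 cells were injected into the yolk sac of wild-type zebrafish 48 h post-fertilization, anesthetized in 0.02% tricaine. Embryos were kept 72 h at 28.5 °C in Danieau solution with 0.003% phenylthiourea, and fluorescence was quantified in eight fish per condition.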

Experiment [5] deals with Hs 683. Briefly: Potency index, ratio of AGK2 IC50 to test compound IC50 for human Hs683 cells. Format: functional.
Experiment [6] has as its system Hs 683. Put plainly: Induction of senescence in human Hs683 cells at 5 uM after 6 days by beta-galactosidase assay (reference value: 0.2%). It is filed as functional. Summed up: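 Cells were kept 6 days in medium containing 5 μM compound or DMSO vehicle, then stained for senescence-associated β-galactosidase activity. Blue-stained cells were counted and expressed as a percentage of total cells counted. Two independent experiments.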

The test system of experiment [7] is U-373MG ATCC. Put plainly: Inhibition of spheroid forming capacity of human U373 cells assessed as decrease in volume of multicellular tumor spheroids at 5 to 10 uM treated for 24 hrs measured after 96 hrs by bright field microscopic method. It is filed as functional, cell-based. Summed up: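 Spheroids formed from 1 × 10^3 cells in 25 μL. Cells were pretreated 24 h with compound then left untreated 96 h, or untreated spheroids were cultured 96 h with compound. Surface measured from bright-field images; volume in voxels from 3D plots after image segmentation. Mean ± SD of three independent experiments.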

A further experiment concerns A549. Put plainly: Growth inhibition of human A549 cells after 48 hrs by SRB assay. Format: functional. The conditions noted are these: A549, 48 h.
The next experiment concerns SW1573/2R120. Briefly: Antiproliferative activity against human SW1573/2R120 cells overexpressing ABCC1/LRP after 72 hrs by MTT assay. Format: functional, cell-based. Summed up: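 MTT assay: cells in RPMI 1640 with 10% heat-inactivated FCS at 37 °C and 5% CO2 were seeded 24 h before treatment. They were exposed 72 h to compound at 0.01–100 μM, with DMSO as solvent.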

In experiment [8] the target is T1, NAD-dependent protein deacetylase sirtuin-2 (Homo sapiens). Briefly: Inhibition of SIRT2 in human Hs683 cells assessed as increase of alpha-tubulin acetylation after 8 hrs by Western blotting method. It is filed as cell-based.
Experiment [9] deals with Hs 683. Briefly: Cell cycle arrest in human Hs683 cells assessed as accumulation at sub-G1 phase at IC50 for MTT assay after 24 to 48 hrs by propidium iodide staining-based flow cytometry. It is filed as functional. Summed up:
as §1

For a further experiment, the system named is MDA-MB-435. Put plainly: Growth inhibition of human MDA-MB-435 cells after 48 hrs by SRB assay. The conditions noted are these: MDA-MB-435, 48 h. It is filed as functional.
Experiment [10] concerns the target T2, NAD-dependent protein deacetylase sirtuin-1 (Homo sapiens) (UniProt Q96EB6).
T2 sequence (whole entry): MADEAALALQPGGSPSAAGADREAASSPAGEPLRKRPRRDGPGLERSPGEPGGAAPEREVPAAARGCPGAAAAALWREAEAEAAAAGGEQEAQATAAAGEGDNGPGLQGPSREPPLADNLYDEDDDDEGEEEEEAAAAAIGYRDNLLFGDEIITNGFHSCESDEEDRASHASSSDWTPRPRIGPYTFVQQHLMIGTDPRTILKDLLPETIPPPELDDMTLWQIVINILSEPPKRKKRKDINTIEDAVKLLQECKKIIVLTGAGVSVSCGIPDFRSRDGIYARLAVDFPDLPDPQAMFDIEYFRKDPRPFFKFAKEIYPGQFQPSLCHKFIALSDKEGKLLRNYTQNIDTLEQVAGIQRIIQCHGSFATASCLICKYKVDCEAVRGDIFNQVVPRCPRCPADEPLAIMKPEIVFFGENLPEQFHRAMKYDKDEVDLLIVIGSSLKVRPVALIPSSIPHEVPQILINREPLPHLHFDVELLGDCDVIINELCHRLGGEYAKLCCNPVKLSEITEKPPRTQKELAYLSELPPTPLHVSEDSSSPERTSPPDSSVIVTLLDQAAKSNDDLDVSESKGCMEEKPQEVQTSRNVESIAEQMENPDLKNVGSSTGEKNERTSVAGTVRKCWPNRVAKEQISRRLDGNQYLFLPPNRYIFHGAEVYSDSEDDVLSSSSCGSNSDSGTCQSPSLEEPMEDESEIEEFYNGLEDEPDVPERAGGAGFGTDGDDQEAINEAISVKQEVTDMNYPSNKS
Put plainly: Inhibition of SIRT1 in human U373 cells assessed as increase of histone H3K56 acetylation at 10 to 25 after 8 to 24 hrs by Western blotting method. It is filed as cell-based. Summed up:
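Cells treated with the compound, then histone H3K56 acetylation assessed by Western blot on histone extracts; histone H1 or Coomassie staining as loading control.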

The next experiment concerns Malme-3M. Put plainly: Growth inhibition of human MALME-3M cells after 48 hrs by SRB assay. It is filed as functional.
For a further experiment, the system named is EKVX. Briefly: Growth inhibition of human EKVX cells after 48 hrs by SRB assay. It is filed as functional.
Another experiment deals with MCF7. Briefly: Growth inhibition of human MCF7 cells after 48 hrs by SRB assay. As to conditions: MCF7, 48 h. Format: functional.
Experiment [11] concerns Hs 683. Put plainly: Antitumor activity against CM-Dil fluorescent dye labeled human Hs683 cells xenografted in zebrafish embryo at 10 uM preincubated with tumor for 36 hrs followed by tumor implantation in zebra fish yolk sac measured after 72 hrs by fluorescence microscopy. It is filed as functional, cell-based. Summed up: as §2
Experiment [12] is described as follows: Selectivity index, ratio of IC50 for mouse astrocytes to IC50 for human U373 cells.

Regarding `CC(C)(C)OC(=O)Nc1ccc2c(c1)C(NC(=O)Nc1cccc(C#N)c1)CC(C)(C)O2` (centres undefined), the Activity in [1] is less than 10%; in the experiment with Hs 683 [6], 0.5%. Further, the result in the experiment with U-373MG ATCC [2], in the experiment on U-373MG ATCC [4], in the experiment with SW1573/2R120 and with Hs 683 [11] was Active. The GI50 (in general, the concentration that inhibits growth by half) in the experiment with IGROV-1 was 6310 nM; in the experiment on A549, 2750 nM; with MDA-MB-435, 1480 nM; in the experiment with Malme-3M, 4070 nM; in the experiment on EKVX it was 562 nM; with MCF7 it was 2140 nM. For the same molecule, the fold change (FC) in [3] came to 0.9. Moreover, the “Ratio IC50” value with Hs 683 [5] is reported as 6 - 14; in [12], more than 10. Also, the inhibition entry (in the experiment with U-373MG ATCC [7]; in experiment [10]) was “Active” throughout. For the same molecule, the inhibition entry in experiment [8] was “Dose-dependent effect”. In the experiment with Hs 683 [9], the outcome was inactive.
